Calls of active or inactive are those of the source. The rule behind the calls is not given here. Where only a bound is given, the exact number is not on record here.

For one test, the target named is T1, Tyrosinase (Agaricus bisporus, UniProt O42713).
T1 sequence (O42713 whole entry): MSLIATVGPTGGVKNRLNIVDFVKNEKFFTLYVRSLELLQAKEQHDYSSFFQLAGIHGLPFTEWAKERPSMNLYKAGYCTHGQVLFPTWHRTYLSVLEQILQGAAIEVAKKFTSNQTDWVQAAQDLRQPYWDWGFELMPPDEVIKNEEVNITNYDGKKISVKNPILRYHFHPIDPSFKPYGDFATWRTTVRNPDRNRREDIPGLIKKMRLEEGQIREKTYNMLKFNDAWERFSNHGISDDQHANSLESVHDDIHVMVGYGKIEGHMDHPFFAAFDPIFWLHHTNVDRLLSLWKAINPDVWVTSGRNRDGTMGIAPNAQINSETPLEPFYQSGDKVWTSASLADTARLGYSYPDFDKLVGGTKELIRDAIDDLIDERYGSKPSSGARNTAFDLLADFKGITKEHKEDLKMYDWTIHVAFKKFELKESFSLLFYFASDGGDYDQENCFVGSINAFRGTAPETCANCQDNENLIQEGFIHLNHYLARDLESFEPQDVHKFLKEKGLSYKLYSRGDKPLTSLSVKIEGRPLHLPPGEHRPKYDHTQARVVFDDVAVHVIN
Description: Inhibition of diphenolase activity of mushroom tyrosinase.
Conditions: not given
The compound `CC(=O)OC[C@H]1O[C@@H](Oc2ccccc2C=C2C(=O)NC(=O)NC2=O)[C@H](OC(C)=O)[C@@H](OC(C)=O)[C@@H]1OC(C)=O` had an IC50 greater than 3000 µM.
The compound `CC(=O)OC[C@H]1O[C@@H](Oc2ccc(C=C3C(=O)NC(=S)NC3=O)cc2)[C@H](OC(C)=O)[C@@H](OC(C)=O)[C@@H]1OC(C)=O` had a 50% inhibitory concentration (IC50) of 230 µM.
On the same count and under the same terms, the figure for `CC(=O)OC[C@H]1O[C@@H](Oc2cccc(C=C3C(=O)NC(=O)NC3=O)c2)[C@H](OC(C)=O)[C@@H](OC(C)=O)[C@@H]1OC(C)=O` is greater than 3000 µM.
As to `CC(=O)OC[C@H]1O[C@@H](Oc2ccc(C=O)cc2)[C@H](OC(C)=O)[C@H](OC(C)=O)[C@@H]1OC(C)=O`, inhibition was half-maximal at 780 µM (IC50).
As for `CC(=O)OC[C@H]1O[C@@H](Oc2ccc(C=C3C(=O)NC(=O)NC3=O)cc2O)[C@H](OC(C)=O)[C@@H](OC(C)=O)[C@@H]1OC(C)=O`, the half-maximal inhibitory concentration (IC50) amounted to 130 µM.
The compound `CC(=O)OC[C@H]1O[C@@H](Oc2ccc(C=C3C(=O)NC(=O)NC3=O)c(O)c2)[C@H](OC(C)=O)[C@@H](OC(C)=O)[C@@H]1OC(C)=O` came in with an IC50 of 1730 µM.
`CC(=O)OC[C@H]1O[C@@H](Oc2ccc(C=C3C(=O)NC(=S)NC3=O)cc2)[C@H](OC(C)=O)[C@H](OC(C)=O)[C@@H]1OC(C)=O` displayed an IC50 of 340 µM.
For `CC(=O)OC[C@H]1O[C@@H](Oc2ccccc2C=C2C(=O)NC(=S)NC2=O)[C@H](OC(C)=O)[C@@H](OC(C)=O)[C@@H]1OC(C)=O`, it took 430 µM to reach half-maximal inhibition (IC50).
The same measure, in the same setting: to `CC(=O)OC[C@H]1O[C@@H](Oc2cccc(C=C3C(=O)NC(=S)NC3=O)c2)[C@H](OC(C)=O)[C@@H](OC(C)=O)[C@@H]1OC(C)=O` belongs 870 µM.
The same measure, in the same setting: the figure for `CC(=O)OC[C@H]1O[C@@H](Oc2ccccc2C=O)[C@H](OC(C)=O)[C@@H](OC(C)=O)[C@@H]1OC(C)=O` is greater than 3000 µM; for `CC(=O)OC[C@H]1O[C@@H](Oc2cccc(C=O)c2)[C@H](OC(C)=O)[C@@H](OC(C)=O)[C@@H]1OC(C)=O` it is greater than 3000 µM; for `O=C1NC(=O)C(=Cc2ccc(O[C@@H]3O[C@H](CO)[C@@H](O)[C@@H](O)[C@H]3O)cc2)C(=O)N1` it is 1630 µM.
Same read-out and setting: the figure for `CC(=O)OC[C@H]1O[C@@H](Oc2ccc(C=O)c(O)c2)[C@H](OC(C)=O)[C@@H](OC(C)=O)[C@@H]1OC(C)=O` is greater than 3000 µM; for `O=C1NC(=S)NC(=O)C1=Cc1ccc(O[C@@H]2O[C@H](CO)[C@@H](O)[C@@H](O)[C@H]2O)cc1` it is 1160 µM; for `CC(=O)OC[C@H]1O[C@@H](Oc2ccc(C=C3C(=O)NC(=O)NC3=O)cc2)[C@H](OC(C)=O)[C@H](OC(C)=O)[C@@H]1OC(C)=O` it is 1500 µM.
`CC(=O)OC[C@H]1O[C@@H](Oc2ccc(C=C3C(=O)NC(=S)NC3=O)cc2O)[C@H](OC(C)=O)[C@@H](OC(C)=O)[C@@H]1OC(C)=O` yielded an IC50 of 50 µM.
The same measure, in the same setting: to `CC(=O)OC[C@H]1O[C@@H](Oc2ccc(C=C3C(=O)NC(=O)NC3=O)cc2)[C@H](OC(C)=O)[C@@H](OC(C)=O)[C@@H]1OC(C)=O` belongs 1270 µM; to `CC(=O)OC[C@H]1O[C@@H](Oc2ccc(C=O)cc2O)[C@H](OC(C)=O)[C@@H](OC(C)=O)[C@@H]1OC(C)=O`, 430 µM.
`CC(=O)OC[C@H]1O[C@@H](Oc2ccc(C=C3C(=O)NC(=S)NC3=O)c(O)c2)[C@H](OC(C)=O)[C@@H](OC(C)=O)[C@@H]1OC(C)=O`: half-maximal inhibition (IC50) was put at 280 µM.

The next test has as its target T2, Tyrosinase (Agaricus bisporus) (UniProt O42713).
T2 sequence (whole entry): T1 sequence (O42713 whole entry)
Description: Irreversible inhibition of mushroom tyrosinase assessed as oxidation of L-DOPA at 0.8 mmol/L […].
Conditions: not given
The procedure, abridged:
(§1)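 Mushroom tyrosinase was run with L-DOPA as substrate. Enzyme concentration was varied at fixed inhibitor levels of 0, 0.5, 0.8 and 1.0 mmol/L. Rate (V) was plotted against enzyme concentration [E] for each inhibitor level to judge whether inhibition was reversible or irreversible.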
As to `CC(=O)OC[C@H]1O[C@@H](Oc2ccc(C=C3C(=O)NC(=O)NC3=O)cc2O)[C@H](OC(C)=O)[C@@H](OC(C)=O)[C@@H]1OC(C)=O`, the inhibition entry was “Active”.

A further test concerns the target T2, Tyrosinase (Agaricus bisporus). Description: Irreversible inhibition of mushroom tyrosinase assessed as oxidation of L-DOPA at 1 mmol/L […].
Conditions: not given
The procedure, abridged:
as §1
For the compound `CC(=O)OC[C@H]1O[C@@H](Oc2ccc(C=C3C(=O)NC(=S)NC3=O)cc2O)[C@H](OC(C)=O)[C@@H](OC(C)=O)[C@@H]1OC(C)=O`, the inhibition entry was “Active”.

The target is the same in the next test. The conditions noted are these: 0.5 mmol/L.
Turning to `CC(=O)OC[C@H]1O[C@@H](Oc2ccc(C=O)cc2O)[C@H](OC(C)=O)[C@@H](OC(C)=O)[C@@H]1OC(C)=O`, the inhibition result was “Active”.

These data come from ChEMBL document CHEMBL1153055, “Synthesis and evaluation of 5-benzylidene(thio)barbiturate-beta-D-glycosides as mushroom tyrosinase inhibitors” (Bioorg Med Chem Lett, 2009).
